Consider 96 molecules from ChEMBL document CHEMBL4513216, “Probing the Open Global Health Chemical Diversity Library for Multistage-Active Starting Points for Next-Generation Antimalarials” (ACS Infect Dis, 2020).

The data set is described as follows: Toxicity liver stage against HepG2, at 10uM. The conditions noted are these: human, HepG2-A16-CD81EGFP cells; read-out: INHIBITION
In kind it is cell-based. Also on record: test concentration 10 uM, cell line HepG2-A16-CD81EGFP. In a few lines:
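Uninfected HepG2-A16-CD81EGFP cells, 3 × 10^3 per well, 1536-well, plated on prespotted compound at 10 μM final, parasite-free screening media added to match infected plates; puromycin 10 μM positive, DMSO 0.5% negative; run in parallel with 48 h PbLuc assay at 37 °C, 5% CO2; viability by CellTiter-Glo luminescence, normalized to controls.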

Take `Cn1[nH]c(C2CCCN(C(=O)CO)C2)cc1=O` (stereo unspecified): the cytotoxicity at 10 µM worked out at 2.01%.

On to `CCc1nc(CN(C)Cc2nc(-c3ccccc3Cl)oc2C)no1`, for which the cytotoxicity at 10 µM is -8.83%. Consider `COc1ccc(CNCC(O)c2cccc(O)c2)cc1Br` (stereo unspecified), for which the cytotoxicity at 10 µM is -3.86%. Regarding `Cc1ccc(N2CCC(c3nccn3Cc3cscn3)CC2)nn1`, the cytotoxicity at 10 µM is -12.8%. `CNC(=O)[C@H]1C[C@@H]2CN(C(=O)c3cccnc3)C[C@@H]2N1S(C)(=O)=O`: the cytotoxicity at 10 µM is -4.12%. The value for `Cc1cn2c(n1)CCC(NC(=O)CCn1cncn1)C2` (stereo unspecified) was -5.72%.

Turning to `CC(=O)N1CCCCC[C@@H]2[C@@H]1[C@H](c1cccc(F)c1)CN2C(=O)C1CC1`, the cytotoxicity at 10 µM is 6.75%. With `COc1ncc(C)cc1NC(=O)COCC(F)(F)F`, the cytotoxicity at 10 µM was -5.42%. As for `O=C(NCc1ccccn1)[C@@]12CCO[C@@H]1CCN(Cc1ccccn1)C2`, the cytotoxicity at 10 µM is -112%.

Turning to `COc1cc(N2CCCC3(CCN(c4cncnc4)C3=O)C2)ncn1` (stereo unspecified), the cytotoxicity at 10 µM was -103%. Consider `CN(C)C(=O)NCc1cc2n(n1)CCN(CC1[C@H]3CNC[C@@H]13)C2` (stereo partly specified), for which the cytotoxicity at 10 µM is -27.7%.

Regarding `CCC(CNC(=O)c1cncc(Br)c1)N1CCc2ccccc2C1` (stereo unspecified), the cytotoxicity at 10 µM is 13.4%.

As to `CO[C@H]1CCN(C(=O)Cc2ccsc2)[C@@H]2CN(CC3CC3)C[C@H]12`, the cytotoxicity at 10 µM was found to be 6.35%. As for `Cc1cc(CN2CCOC(CN(C)C)C2)no1` (stereo unspecified), the cytotoxicity at 10 µM was -0.759%. On to `CC1CCN(S(=O)(=O)NCc2ccccc2Cn2cccn2)CC1`, for which the cytotoxicity at 10 µM turned out to be 7.4%. As to `CC(O)CN1CCN(C(=O)c2cc(Cl)cc3cccnc23)CC1` (stereo unspecified), the cytotoxicity at 10 µM was -1.78%. For the molecule `Cc1cccnc1N1CC2(CCN(Cc3cccnc3)C2)C1`, the cytotoxicity at 10 µM is -8.13%. For `COC(=O)c1sc2cccc(F)c2c1CNC(=O)C1CCCO1` (stereo unspecified), the cytotoxicity at 10 µM is -13.5%. For the molecule `CS(=O)(=O)CCn1ccc(NC(=O)Cc2c[nH]c3ccccc23)n1`, the cytotoxicity at 10 µM was 2%.

In the case of `Cn1cc(CN2CC[C@H]3C[C@@H](c4nc(C5CC5)cs4)O[C@@H]3C2)cn1`, the cytotoxicity at 10 µM was found to be 8.84%. As to `CNS(=O)(=O)CCCN1CCCC1c1noc(C2CC2)n1` (stereo unspecified), the cytotoxicity at 10 µM was -16.5%. Consider `COCCNc1cc(C2CCCNC2)ccn1` (stereo unspecified), for which the cytotoxicity at 10 µM is -7.17%.

For `Cc1noc(C)c1S(=O)(=O)N1CCC(Oc2ccccn2)CC1`, the cytotoxicity at 10 µM stood at 0.67%. Then `Cc1nn(CN(Cc2ccsc2)C2CC2)c(=O)c2noc(C)c12`, with -1.54%; and `c1cnc2c(-c3nccn3C[C@@H]3CCCN4CCCC[C@H]34)cccc2c1`, with 1.83%.

On to `CN1C[C@@H]2CN(Cc3ccsc3)CCC[C@]2(C(=O)O)C1`, for which the cytotoxicity at 10 µM is -141%.

Regarding `CC(C)c1noc(CCC(=O)N2CCN(Cc3ccncc3)CC2)n1`, the cytotoxicity at 10 µM was -9.08%. `COc1cccc(OC2CN(C(=O)CCn3cnnn3)C2)c1`: the cytotoxicity at 10 µM is -0.0726%.

Turning to `CN1CCN(C(=O)c2nc3c(s2)CCCN3C(=O)C2CC2)CC1`, the cytotoxicity at 10 µM was found to be 1.82%. Regarding `CCOc1ccc(SCCS(=O)(=O)CC)cc1`, the cytotoxicity at 10 µM was -2.91%. `Cc1ccc(NC2CCN(C(=O)Cc3c(C)nn(C)c3C)CC2)nn1`: the cytotoxicity at 10 µM was -11.9%. On to `Cc1cnn(CC2CCCN2C(=O)c2cccc3[nH]ncc23)c1` (stereo unspecified), for which the cytotoxicity at 10 µM was -10.8%. Then `Cc1nccc(N(C)Cc2ncc(-c3ccccc3C(=O)O)s2)n1`, with 1.31%; and `COc1ccc(CCN2CC(c3nc(CSC)no3)CCC2=O)cc1` (stereo unspecified), with 3.11%; and `CCCNC(=O)CCC(=O)N1CCC(c2noc3cc(F)ccc23)CC1`, with 2.45%. `Cc1cc(C)n(CC2CCCCN2CC(=O)N(C)Cc2ccco2)n1` (stereo unspecified): the cytotoxicity at 10 µM was -9.75%. On to `Cc1ccc(C(=O)N2CC[C@@H](N(C)C)[C@@H]2Cc2cnn(C)c2)cn1`, for which the cytotoxicity at 10 µM was -73.4%. With `O=C(NC1CC1)c1cccc(S(=O)(=O)NCCc2nc(C3CC3)no2)c1`, the cytotoxicity at 10 µM was -0.714%.

Regarding `CC(=O)c1c(F)cccc1NCC(O)c1ccc(F)c(F)c1` (stereo unspecified), the cytotoxicity at 10 µM came out at 13.3%. The value for `O=C(N[C@@H]1CCN(Cc2cc3ccccc3s2)C[C@H]1O)c1cccnc1` was -7.57%; that for `COCCc1noc(CN(C)C(=O)c2cccc(N3CCCC3=O)c2)n1` was -9.91%. Take `O=S1(=O)NCC2(CCNCC2)COc2ccccc21`: the cytotoxicity at 10 µM is -2.75%. The value for `Cc1oc(-c2nc(C#N)c(NC(C)(C)C)o2)cc1S(=O)(=O)N1CCCC1` was -0.699%; that for `Cn1cc(C2CCCN2C(=O)COC2CCCCC2)cn1` (stereo unspecified) was -8.79%; that for `CC(C)c1cc(C(=O)N2C[C@@H]3CC[C@H]2CN(Cc2ccccn2)C3)no1` was 2.46%.

On to `CCC(=O)Nc1ccc2c(c1)C1(CCOCC1)CN2CCF`, for which the cytotoxicity at 10 µM is -87.4%. Take `O=C(O)c1ccccc1-c1ccc(CN2CC(O)C2)cc1`: the cytotoxicity at 10 µM was -0.363%. Take `CC(Cn1cccn1)NC(=O)NCc1ccccn1` (stereo unspecified): the cytotoxicity at 10 µM was determined as 6.79%.

As to `CNC(=O)C1Cc2ccccc2CN1CCc1cccs1` (stereo unspecified), the cytotoxicity at 10 µM was -0.837%. Consider `CC(=O)N[C@@H]1CN(C2CCN(c3cccc(C)c3C)CC2)C[C@H]1C(C)C`, for which the cytotoxicity at 10 µM was -11.7%. Turning to `Fc1ccc(C2CCCCN2Cc2cc(-c3ccccn3)no2)cc1` (stereo unspecified), the cytotoxicity at 10 µM is -3.88%.

On to `CCc1ccc(CNC2(c3ccc(F)cc3)CCOCC2)o1`, for which the cytotoxicity at 10 µM was determined as 4.68%. Then `OC(CNC1CCOCC1)c1cccc(OCc2ccccc2)c1` (stereo unspecified), with -10.3%. Consider `CCn1cc(CNC2CCN(c3c(F)cccc3F)C2)cn1` (stereo unspecified), for which the cytotoxicity at 10 µM is -2.93%. For the molecule `Cc1ccc(C(=O)NC2CCCN(CC(N)=O)C2)c(=O)[nH]1` (stereo unspecified), the cytotoxicity at 10 µM came out at 0.601%. Regarding `O=C(NCCc1ccccc1F)NCC(O)c1cccc(F)c1` (stereo unspecified), the cytotoxicity at 10 µM is -6.23%.

As to `Cc1ncsc1CCN(C)C(=O)CN1CCOc2ccccc2C1`, the cytotoxicity at 10 µM came out at 5.72%. On to `Cc1nnc(C2CCN(c3ccccc3)CC2)o1`, for which the cytotoxicity at 10 µM came out at 8.84%. As to `Cc1ccc(N2CC3(COCCN(Cc4ccncc4)C3)OCC2=O)s1` (stereo unspecified), the cytotoxicity at 10 µM is 8.59%. As for `NC(=O)C1CN(C(=O)NCC2(c3ccc(F)cc3)CCC2)CCO1` (stereo unspecified), the cytotoxicity at 10 µM is -5.07%. For `CCc1cccc(CC(=O)NC2CCN(C(=O)NC(C)(C)C)CC2)c1`, the cytotoxicity at 10 µM is -4.73%. As for `Cc1ncsc1CN1C[C@H](C(=O)NC2CCCC2)[C@@H]2CCO[C@@H]2C1`, the cytotoxicity at 10 µM turned out to be 8.04%. Regarding `CC[C@@]1(O)CCN(C(=O)c2ccc(OC(F)F)cc2)C[C@H]1O`, the cytotoxicity at 10 µM was found to be 6.2%. Take `CC(=O)NCC1CCN(c2cc(C)nc(-c3ccncc3)n2)CC1`: the cytotoxicity at 10 µM was -1.36%. On to `Cn1ccnc1CN(CCCO)C1CCCc2ccccc21` (stereo unspecified), for which the cytotoxicity at 10 µM was -6.91%. Consider `C1CCC(NC2CCCN(Cc3noc(C4CC4)n3)C2)C1` (stereo unspecified), for which the cytotoxicity at 10 µM is -5.05%. As for `CCc1nnc2n1CCN(C(=O)CCc1ccc(C)c(Cl)c1)C2`, the cytotoxicity at 10 µM was -4.01%. For the molecule `COc1ccc2c(c1)NC(=O)C2OC(=O)CCc1ccc(F)cc1` (stereo unspecified), the cytotoxicity at 10 µM is -4.71%.

For the molecule `CCOCCC(=O)N1CCCC(c2ncc[nH]2)C1` (stereo unspecified), the cytotoxicity at 10 µM was -9.43%. For the molecule `CN1CCOC(CNCc2csc(C3CCCCC3)n2)C1` (stereo unspecified), the cytotoxicity at 10 µM is -8.57%.

As for `Cc1nc(CNC(=O)C(C)(C)c2ccc(F)cc2)no1`, the cytotoxicity at 10 µM was 6.08%. For `CNC(=O)C1CCN(C(=O)c2cccn2Cc2cccs2)CC1`, the cytotoxicity at 10 µM is -3.74%.

On to `CCc1nc(CN(C)C(=O)NCc2cccc(NC(C)=O)c2)cs1`, for which the cytotoxicity at 10 µM is -3.71%. Turning to `COCC(=O)N1CC[C@]2(O)CCN(Cc3ccsc3)C[C@@H]2C1`, the cytotoxicity at 10 µM stood at 0.196%.

As to `CCN(CC)S(=O)(=O)c1ccc(C(=O)NC(C)(C#N)C2CC2)cc1` (stereo unspecified), the cytotoxicity at 10 µM was -5.77%. The value for `Cc1ncccc1CNC(CCO)C1CCCCC1` (stereo unspecified) was -41.8%; that for `O=C(CCN1CCCC1c1cccc2c1OCCO2)N1CCOCC1` (stereo unspecified) was 25.6%. On to `CC(C)(C)c1noc(CN2CCCC(CNS(N)(=O)=O)C2)n1` (stereo unspecified), for which the cytotoxicity at 10 µM was 1.3%.

As for `Cc1cnccc1CN1C[C@@H](O)[C@H](Oc2ccccc2)C1`, the cytotoxicity at 10 µM worked out at 1.85%. On to `O=C(NS(=O)(=O)Cc1ccon1)c1ccsc1`, for which the cytotoxicity at 10 µM was -14.2%. Then `Cc1nn(C(C)C)c(C)c1NC(=O)c1cccnc1`, with -1.57%; and `CCN1CCN(c2ccc(F)cc2C(C)NCc2noc(C)n2)CC1` (stereo unspecified), with 1.8%. On to `O=S(=O)(CCN1CCCC1Cn1cncn1)c1ccccc1` (stereo unspecified), for which the cytotoxicity at 10 µM was -21%. Regarding `Fc1ccc(CC2CCN(Cc3cscn3)CC2)cc1`, the cytotoxicity at 10 µM is -7.27%. Consider `O=C(N[C@@H]1CN(c2ncccn2)[C@@H]2CCCO[C@@H]21)c1cscn1`, for which the cytotoxicity at 10 µM was -142%. Turning to `CN1C(Cn2cccn2)C[C@@H]2CN(Cc3cccnc3)CC[C@@H]21` (stereo partly specified), the cytotoxicity at 10 µM came to 8.01%. Take `Cc1nc(COC[C@H]2CC[C@H]3[C@H](CCN3C(N)=O)O2)cs1`: the cytotoxicity at 10 µM is -81.2%. For the molecule `c1csc(C(CNCc2cccc3c2OCO3)N2CCOCC2)c1` (stereo unspecified), the cytotoxicity at 10 µM is -44.4%. As for `COc1ccc(CCNC(=O)N2CCCC(c3nncn3C)C2)cc1` (stereo unspecified), the cytotoxicity at 10 µM was -3.92%. With `Cc1ccc2c(n1)N(CCN(C)C)CCN(C(=O)N1CCOCC1)C2`, the cytotoxicity at 10 µM was -73.1%. On to `c1ccc(Cc2noc(CN(Cc3cccs3)CC3CCCO3)n2)cc1` (stereo unspecified), for which the cytotoxicity at 10 µM was -5.77%. Turning to `Cc1ncsc1C(=O)NCc1cc2n(n1)CCN(C(=O)N(C)C)C2`, the cytotoxicity at 10 µM was -5.62%.

Regarding `Cc1cccc(C(C(=O)N2CC(c3cccnc3)C2)N(C)C)c1` (stereo unspecified), the cytotoxicity at 10 µM was -4.8%. On to `Cc1nnsc1CNC(=O)CSCc1ccccc1Cl`, for which the cytotoxicity at 10 µM is -2.85%. Regarding `Cc1cnn(C2CN(Cc3nnc(Cc4ccccc4)o3)C2)c1`, the cytotoxicity at 10 µM was 4.4%.

Take `COc1ccccc1Oc1ncccc1CNC(=O)[C@@H](N)[C@@H](C)O`: the cytotoxicity at 10 µM was -6.29%.
